One molecule from paper PMC3747510 (Scientific Reports, 2013) can be followed below.

Numbering of substitutions follows the chain as printed.

One assay addresses T1, SpLeuRS (Streptococcus pneumoniae serotype 4, UniProt Q97SS0).
T1 sequence (Q97SS0 1-833): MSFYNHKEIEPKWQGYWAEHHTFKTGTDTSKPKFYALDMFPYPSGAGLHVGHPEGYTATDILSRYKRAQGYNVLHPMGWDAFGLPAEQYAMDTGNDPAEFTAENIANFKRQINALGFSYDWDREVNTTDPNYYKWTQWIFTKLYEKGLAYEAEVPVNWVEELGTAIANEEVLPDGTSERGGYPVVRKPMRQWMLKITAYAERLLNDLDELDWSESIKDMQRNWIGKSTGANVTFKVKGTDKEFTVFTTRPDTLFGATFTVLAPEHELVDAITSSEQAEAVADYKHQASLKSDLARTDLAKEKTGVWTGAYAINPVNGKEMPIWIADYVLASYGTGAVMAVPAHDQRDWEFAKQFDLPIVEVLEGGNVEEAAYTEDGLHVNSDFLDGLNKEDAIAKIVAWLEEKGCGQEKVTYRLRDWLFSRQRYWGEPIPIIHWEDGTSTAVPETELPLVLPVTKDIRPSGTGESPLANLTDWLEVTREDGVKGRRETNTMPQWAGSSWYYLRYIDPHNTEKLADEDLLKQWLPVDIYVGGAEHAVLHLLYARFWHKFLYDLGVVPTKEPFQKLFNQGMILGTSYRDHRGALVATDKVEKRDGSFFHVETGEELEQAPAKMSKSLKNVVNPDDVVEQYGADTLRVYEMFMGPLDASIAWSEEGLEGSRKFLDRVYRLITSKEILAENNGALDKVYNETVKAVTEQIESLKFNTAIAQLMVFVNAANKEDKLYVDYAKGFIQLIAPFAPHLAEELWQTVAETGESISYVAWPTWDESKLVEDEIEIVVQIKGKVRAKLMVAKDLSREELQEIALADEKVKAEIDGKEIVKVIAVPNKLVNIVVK
Put plainly: ATP-PPi exchange. As to conditions: 200 μM ZCL039. Type of assay: biochemical. In short, it runs like this:
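Leucine activation (ATP-PPi exchange) at 37°C with 10 nM N-His6 SpLeuRS, expressed in E. coli BL21(DE3) and Ni-NTA purified. Run with or without test compound in DMSO. The [32P]ATP formed was separated and counted. Means of three independent experiments.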

The next assay deals with T2, SpLeuRS T252R (Streptococcus pneumoniae serotype 4, UniProt Q97SS0, T252R).
T2 sequence (Q97SS0 1-833 T252R): T1 sequence (Q97SS0 1-833) with T252R
Briefly: Aminoacylation by SpLeuRS T252R mutant. Type of assay: biochemical. To be noted: 50 μM ZCL039. In short, it runs like this:
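Aminoacylation at 37°C, started with 4 mM ATP. Point mutants were made by site-directed mutagenesis. The MmLinker chimera has CP1 Lys226–Thr411 replaced by a nonapeptide. Means of three independent experiments.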

Another assay deals with HEK 293. Briefly: Cell proliferation assay. Type of assay: cell-based. As to conditions: Homo sapiens, HEK293, read-out: IC50, Human cell lines, HEK 293. An outline of the steps:
(§1)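 Cells in DMEM/10% FBS, 37°C, 5% CO2. Seeded from 1 × 10^5 cells/mL and allowed to adhere overnight. Test compound added at 2.5–100 μg/mL (0.5% DMSO final), five wells per concentration. Incubated 0, 24, 48 or 72 h, then 4 h with MTS/PMS (20:1), and A492 read. DMSO and medium-only controls. IC50 by nonlinear regression against log concentration.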

The test system of a further assay is A549. Put plainly: Cell proliferation assay. Type of assay: cell-based. As to conditions: Homo sapiens, A549, read-out: IC50, Human cell lines, A549. An outline of the steps:
as §1

`OB1OCc2ccc(C(O)c3ccccc3)cc21` (stereo not shown) [ZCL039, [6-(1-phenyl-1-hydroxylmethyl)]-1,3-dihydro-1-hydroxy-2,1-benzoxaborole]: on SpLeuRS, the “Effect on PPi exchange activity of SpLeuRS” value is listed as “not affected”. Besides, the “Effect on synthetic activity of T252R mutant” value on SpLeuRS T252R is given as “did not affect”. In addition, the IC50 in the assay on HEK 293 and in the assay on A549 was > 200 µM throughout.
